Data as given in publication PMC3332339 (European Journal of Clinical Pharmacology, 2012).
Marks after values point to notes of the source that are not given here.

Columns and labels:
[1] = tested on: thrombin (meizothrombin generated from prothrombin by ecarin); test: Ecarin clotting time; type: in vivo, human
[2] = Safety and tolerability; type: in vivo, human; conditions: for Tolerability (global assessment): Phase I, healthy subjects
Procedure, shortened: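 Open-label single-center crossover in healthy men and women: oral prodrug 220 mg alone, or after 3 daily s.c. LMWH 40 mg doses. Assessed by adverse events, physical examination, blood pressure, pulse, 12-lead ECG, hematology, clinical chemistry, urinalysis, local tolerability and investigator global assessment. Follow-up on days 1–3, with end-of-study examination within 7 days.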

[3] = tested on: human α-thrombin; test: Diluted thrombin time; type: in vivo; conditions: for dTT (HEMOCLOT) AUEC0–48, gMean / dTT (HEMOCLOT) ERmax, gMean / dTT (HEMOCLOT) Ebase (baseline effect), gMean: n = 23
Procedure, shortened: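 Healthy-adult crossover (oral prodrug 220 mg alone or after 3 days of s.c. LMWH 40 mg), plasma sampled over 48 h. Plasma diluted in 0.9% NaCl, mixed with normal pooled human plasma, 2 min at 37°C; clotting started with a fixed amount of purified human α-thrombin and time to clot recorded in seconds. Quantitative range 50–500 ng/mL. AUEC0–48 and ERmax; geometric mean ratios with 90% CI.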

[4] = tested on: intrinsic pathway of the coagulation cascade; test: Activated partial thromboplastin time; type: in vivo, human; conditions: for aPTT AUEC0–48, gMean / aPTT ERmax, gMean / aPTT Ebase (baseline effect), gMean: n = 23
Procedure, shortened: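 Crossover in healthy adults (18–55 y) with 5-day washout: oral thrombin-inhibitor prodrug 220 mg alone, or 24 h after 3 daily s.c. LMWH 40 mg doses. Plasma sampled over 48 h. Equal volumes of plasma and kaolin–cephalin reagent, 3 min at 37°C with stirring, recalcified with 0.025 M CaCl2, then time to fibrin clot on a coagulometer. Geometric mean test/reference ratios with 90% CI.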

[5] = tested on: factor Xa inhibition and thrombin inhibition; test: Prothrombinase-induced clotting time; type: in vivo, human; conditions: for PiCT AUEC0–48, ratio of adjusted test/reference gMean (90% CI) / PiCT ERmax, ratio of adjusted test/reference gMean (90% CI): after enoxaparin vs alone
Procedure, shortened: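 Healthy-adult crossover: oral prodrug 220 mg alone, or 24 h after 3 daily s.c. LMWH 40 mg doses. Platelet-poor plasma incubated with phospholipid/Russell's viper venom activator, 3 min at 37°C; factor Xa added, recalcified with reagent containing 25 mM CaCl2, clotting time read. Daily 142 ng/mL quality-control standard run at start, middle and end. AUEC0–48 and ERmax versus baseline; geometric mean ratios with 90% CI.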

[6] = pharmacologically equipotent glucuronide; cited from earlier work
[7] = Dabigatran plasma pharmacokinetics; type: in vivo, human; conditions: for AUC(0-inf) / Cmax: both, human, plasma
Procedure, shortened: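 Crossover in healthy adults: 220 mg oral prodrug alone, or 24 h after 3 daily s.c. LMWH 40 mg doses, with 5-day washout. Plasma taken to 48 h post-dose. Free drug: plasma buffered with 0.2 M ammonium formate pH 3.5 plus [13C6] internal standard. Total drug: alkaline cleavage with NaOH, 2 h at 37°C, then HCl. Validated HPLC-MS/MS, calibrated 1.00–400 ng/mL. Geometric mean ratios with 90% CI.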

[8] = tested on: factor Xa/IIa; conditions: cited from earlier work
[9] = dabigatran etexilate 220 mg after enoxaparin, n = 23
[10] = dabigatran etexilate 220 mg alone, n = 23
[11] = dabigatran etexilate 220 mg after enoxaparin
[12] = dabigatran etexilate 220 mg alone
[13] = dabigatran etexilate 220 mg after enoxaparin, n = 21
[14] = dabigatran etexilate dosed 24 h after enoxaparin
[15] = dabigatran etexilate 220 mg after enoxaparin vs alone, adjusted gMean ratio
[16] = enoxaparin pre-treatment before dabigatran etexilate 220 mg

For CCCCCCOC(=O)NC(=N)c1ccc(NCc2nc3cc(C(=O)N(CCC(=O)OCC)c4ccccn4)ccc3n2C)cc1 [Dabigatran etexilate], the “ECT AUEC0–48, ratio of adjusted test/reference gMean (90% CI)” value ([1]; after enoxaparin vs alone) was 99.2 (67.8–145.0) %, the “ECT ERmax, ratio of adjusted test/reference gMean (90% CI)” value ([1]; after enoxaparin vs alone) was 91.0 (80.0–103.5) % and the “ECT Ebase (baseline effect), gMean” value ([1]; dabigatran etexilate 220 mg after enoxaparin, n = 22) was 32.6^d s. For the same compound, the “ECT AUEC0–48, gMean” value [1, 9] was 7.30 h, the “ECT ERmax, gMean” value [1, 9] was 2.05 and the “ECT AUEC0–48, gMean” value [1, 10] was 7.28 h. For the same compound, the “ECT ERmax, gMean” value [1, 10] was 2.25, the “ECT Ebase (baseline effect), gMean” value [1, 10] was 33.1 s and the “Tolerability (global assessment)” value [2] was “well tolerated”. For the same compound, the “dTT (HEMOCLOT) AUEC0–48, ratio of adjusted test/reference gMean (90% CI)” value ([3]; after enoxaparin vs alone) was 88.4 (66.8–116.9) %, the “dTT (HEMOCLOT) ERmax, ratio of adjusted test/reference gMean (90% CI)” value ([3]; after enoxaparin vs alone) was 95.0 (87.4–103.2) % and the “dTT (HEMOCLOT) AUEC0–48, gMean” value [3, 11] was 3.61 h. The “dTT (HEMOCLOT) ERmax, gMean” value [3, 11] was 1.55, the “dTT (HEMOCLOT) Ebase (baseline effect), gMean” value [3, 11] was 31.0 s and the “dTT (HEMOCLOT) AUEC0–48, gMean” value [3, 12] was 4.01 h. The “dTT (HEMOCLOT) ERmax, gMean” value [3, 12] was 1.64, the “dTT (HEMOCLOT) Ebase (baseline effect), gMean” value [3, 12] was 31.7 s and the “aPTT AUEC0–48, ratio of adjusted test/reference gMean (90% CI)” value ([4]; after enoxaparin vs alone) was 114.2 (75.1–173.5) %. For the same compound, the “aPTT ERmax, ratio of adjusted test/reference gMean (90% CI)” value ([4]; after enoxaparin vs alone) was 84.9 (70.3–102.5) %, the “aPTT AUEC0–48, gMean” value [4, 11] was 6.56 h and the “aPTT ERmax, gMean” value [4, 11] was 2.07. For the same compound, the “aPTT Ebase (baseline effect), gMean” value [4, 11] was 39.3 s, the “aPTT AUEC0–48, gMean” value [4, 12] was 5.65 h and the “aPTT ERmax, gMean” value [4, 12] was 2.40. The “aPTT Ebase (baseline effect), gMean” value [4, 12] was 39.1 s, the “PiCT AUEC0–48, ratio of adjusted test/reference gMean (90% CI)” value [5] was 163.7 (114.3–234.3) % and the “PiCT ERmax, ratio of adjusted test/reference gMean (90% CI)” value [5] was 115.2 (101.8–130.4) %. The “PiCT AUEC0–48, ratio of adjusted test/reference gMean (90% CI)” value ([5]; listed as dabigatran etexilate) was 163.7%, the “PiCT ERmax, ratio of adjusted test/reference gMean (90% CI)” value ([5]; listed as dabigatran etexilate) was 115.2% and the “PiCT AUEC0–48, gMean” value [5, 13] was 23.8^c h. For the same compound, the “PiCT ERmax (maximum effect ratio to baseline), gMean” value [5, 13] was 2.92^c, the “PiCT Ebase (baseline effect), gMean” value [5, 13] was 34.7^c s and the “PiCT AUEC0–48, gMean” value [5, 10] was 14.6 h. The “PiCT ERmax (maximum effect ratio to baseline), gMean” value [5, 10] was 2.53, the “PiCT Ebase (baseline effect), gMean” value [5, 10] was 28.4 s and the “Increase of PiCT ERmax compared with dabigatran etexilate alone” value [5, 14] was “approximately 15%”. For the same compound, the “PiCT time to peak” value ([5]; similar in both treatment regimens (alone and 24 h after enoxaparin)) was 3 h.
In the case of [H]/N=C(/N)c1ccc(NCc2nc3cc(C(=O)N(CCC(=O)O)c4ccccn4)ccc3n2C)cc1 [dabigatran], the “Glucuronide share of total dabigatran exposure in plasma” value [6] is listed as “approximately 20%”, the “Ratio of free to total dabigatran gMean AUC0-∞” value ([7]; after enoxaparin) is listed as 0.765 and the AUC(0-inf) ([7]; oral) is listed as 592 ng·h/mL. It also gave a Cmax ([7]; oral) of 78.4 ng/mL, an AUC(0-inf) ([7]; po, 220 mg) of 700 ng·h/mL and a Cmax ([7]; po, 220 mg) of 90.7 ng/mL. For the same compound, the “Ratio of free to total dabigatran gMean AUC0-∞” value ([7]; dabigatran alone) was 0.760, the “AUC0-∞, ratio test/reference” value [7, 15] was 85% and the “Cmax, ratio test/reference” value [7, 15] was 86%. For the same compound, the “Subjects with adverse events by actual treatment at onset” value (from here on “Subjects with adverse events”) ([2]; treatment at onset: dabigatran (three subjects of 23)) was 13.0%, the “Subjects with adverse events” value ([2]; treatment at onset: enoxaparin + dabigatran (three subjects of 23)) was 13.0% and the “Increase of PiCT AUEC0–48 compared with dabigatran etexilate alone” value [5, 14] was 64%. The “Increase of PiCT ERmax compared with dabigatran etexilate alone” value [5, 14] was ~15%.
In the case of enoxaparin, the “Mean anti-factor Xa/IIa ratio” value [8] is listed as 14.0 ± 3.1, the “Effect of enoxaparin on ECT” value [1, 16] is listed as “not meaningfully affected” and the “Tolerability (global assessment)” value [2] is listed as “well tolerated”. For the same compound, the “Subjects with adverse events” value ([2]; treatment at onset: enoxaparin (four subjects of 23)) was 17.4% and the “Effect of enoxaparin on dTT” value [3, 16] was “not meaningfully affected”.
